From ChEMBL document CHEMBL3864121, “Development of ebsulfur analogues as potent antibacterials against methicillin-resistant Staphylococcus aureus” (Bioorg Med Chem, 2016)
Converted amounts (≈) assume the structure as drawn. The source made the active and inactive calls. The calls are words filed in the database; no cut-off is given here.

Columns and labels:
Staphylococcus aureus [1] = experiment: Antibacterial activity against methicillin-sensitive Staphylococcus aureus ATCC 25923 measured after overnight incubation by broth double-dilution method; assay type: functional
Summary of the method: (§1)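 MIC by broth double-dilution in liquid Mueller-Hinton medium. Values are reported in µg/mL.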

Staphylococcus aureus [2] = experiment: Antibacterial activity against methicillin-resistant Staphylococcus aureus C19 measured after overnight incubation by broth double-dilution method; assay type: functional; summary of the method: as §1
Staphylococcus aureus [3] = experiment: Antibacterial activity against methicillin-resistant Staphylococcus aureus USA600 measured after overnight incubation by broth double-dilution method; assay type: functional; summary of the method: as §1
Staphylococcus aureus [4] = experiment: Antibacterial activity against methicillin-resistant Staphylococcus aureus 2 measured after overnight incubation by broth double-dilution method; assay type: functional; summary of the method: as §1
Enterococcus = experiment: Antibacterial activity against Vancomycin-resistant Enterococcus measured after overnight incubation by broth double-dilution method; assay type: functional; summary of the method: as §1
Staphylococcus aureus [5] = experiment: Antibacterial activity against methicillin-sensitive Staphylococcus aureus ATCC 29213 measured after overnight incubation by broth double-dilution method; assay type: functional; summary of the method: as §1
Staphylococcus aureus [6] = experiment: Antibacterial activity against methicillin-resistant Staphylococcus aureus NRS51 measured after overnight incubation by broth double-dilution method; assay type: functional; summary of the method: as §1
Enterococcus faecalis [7] = experiment: Antibacterial activity against Enterococcus faecalis ATCC 29212 measured after overnight incubation by broth double-dilution method; assay type: functional
Summary of the method: (§2)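 MIC by broth double-dilution in Mueller-Hinton medium. Re-testing at the time-kill inoculum used 1×10^6 CFU/mL.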

Staphylococcus aureus [8] = experiment: Antibacterial activity against methicillin-resistant Staphylococcus aureus S22 measured after overnight incubation by broth double-dilution method; assay type: functional; summary of the method: as §1
Staphylococcus aureus [9] = experiment: Antibacterial activity against methicillin-resistant Staphylococcus aureus USA300 measured after overnight incubation by broth double-dilution method; assay type: functional; summary of the method: as §1
Staphylococcus aureus [10] = experiment: Antibacterial activity against methicillin-resistant Staphylococcus aureus 1 measured after overnight incubation by broth double-dilution method; assay type: functional; summary of the method: as §1
Staphylococcus aureus [11] = experiment: Antibacterial activity against methicillin-resistant Staphylococcus aureus S14 measured after overnight incubation by broth double-dilution method; assay type: functional; summary of the method: as §1
Staphylococcus aureus [12] = experiment: Antibacterial activity against methicillin-resistant Staphylococcus aureus NRS77 measured after overnight incubation by broth double-dilution method; assay type: functional; summary of the method: as §1
Staphylococcus aureus [13] = experiment: Antibacterial activity against methicillin-resistant Staphylococcus aureus C16 measured after overnight incubation by broth double-dilution method; assay type: functional; summary of the method: as §1
Staphylococcus aureus [14] = experiment: Antibacterial activity against methicillin-resistant Staphylococcus aureus C1 measured after overnight incubation by broth double-dilution method; assay type: functional; summary of the method: as §1
Staphylococcus aureus [15] = experiment: Antibacterial activity against methicillin-sensitive Staphylococcus aureus ATCC 6538 measured after overnight incubation by broth double-dilution method; assay type: functional; summary of the method: as §1
Staphylococcus aureus [16] = experiment: Antibacterial activity against methicillin-resistant Staphylococcus aureus NRS4 measured after overnight incubation by broth double-dilution method; assay type: functional; summary of the method: as §1
Staphylococcus aureus [17] = experiment: Antibacterial activity against methicillin-resistant Staphylococcus aureus USA200 measured after overnight incubation by broth double-dilution method; assay type: functional; summary of the method: as §1
Staphylococcus aureus [18] = experiment: Antibacterial activity against methicillin-resistant Staphylococcus aureus BRS3 measured after overnight incubation by broth double-dilution method; assay type: functional; summary of the method: as §1
Enterococcus faecalis [19] = experiment: Antibacterial activity against Enterococcus faecalis ATCC 49533 measured after overnight incubation by broth double-dilution method; assay type: functional; summary of the method: as §2
Staphylococcus aureus [20] = experiment: Antibacterial activity against methicillin-resistant Staphylococcus aureus G6 measured after overnight incubation by broth double-dilution method; assay type: functional; summary of the method: as §1
Listeria monocytogenes = experiment: Antibacterial activity against Listeria monocytogenes ATCC 19115 measured after overnight incubation by broth double-dilution method; assay type: functional; summary of the method: as §2
Staphylococcus aureus [21] = experiment: Antibacterial activity against methicillin-resistant Staphylococcus aureus S17 measured after overnight incubation by broth double-dilution method; assay type: functional; summary of the method: as §1
Staphylococcus aureus [22] = experiment: Antibacterial activity against methicillin-resistant Staphylococcus aureus C2 measured after overnight incubation by broth double-dilution method; assay type: functional; summary of the method: as §1
[23] = Cytotoxicity against HEK293 cells assessed as cell death up to 10 ug/ml measured after 24 hrs by resazurin dye-based fluorescence analysis relative to untreated control; assay type: toxicity; conditions: human, hek293, 24 h
Staphylococcus aureus [24] = experiment: Antibacterial activity against methicillin-resistant Staphylococcus aureus S24 measured after overnight incubation by broth double-dilution method; assay type: functional; summary of the method: as §1
Enterococcus faecium = experiment: Antibacterial activity against Enterococcus faecium BM4105-RF measured after overnight incubation by broth double-dilution method; assay type: functional; summary of the method: as §1
[25] = system: Staphylococcus epidermidis; experiment: Antibacterial activity against Staphylococcus epidermidis ATCC 35984 measured after overnight incubation by broth double-dilution method; assay type: functional; conditions: RP62A; summary of the method: as §2
Staphylococcus aureus [26] = experiment: Antibacterial activity against methicillin-resistant Staphylococcus aureus ATCC 33591 measured after overnight incubation by broth double-dilution method; assay type: functional; summary of the method: as §1
Staphylococcus aureus [27] = experiment: Antibacterial activity against methicillin-resistant Staphylococcus aureus USA100 measured after overnight incubation by broth double-dilution method; assay type: functional; summary of the method: as §1
[28] = system: Mycolicibacterium smegmatis; experiment: Antibacterial activity against Mycobacterium smegmatis MC2-155 measured after overnight incubation by broth double-dilution method; assay type: functional; conditions: str. MC2 155; summary of the method: as §1
Staphylococcus aureus [29] = experiment: Antibacterial activity against methicillin-resistant Staphylococcus aureus C14 measured after overnight incubation by broth double-dilution method; assay type: functional; summary of the method: as §1
Staphylococcus aureus [30] = experiment: Antibacterial activity against methicillin-resistant Staphylococcus aureus C7 measured after overnight incubation by broth double-dilution method; assay type: functional; summary of the method: as §1
Staphylococcus aureus [31] = experiment: Antibacterial activity against methicillin-resistant Staphylococcus aureus G14 measured after overnight incubation by broth double-dilution method; assay type: functional; summary of the method: as §1
Staphylococcus aureus [32] = experiment: Antibacterial activity against methicillin-resistant Staphylococcus aureus G1 measured after overnight incubation by broth double-dilution method; assay type: functional; summary of the method: as §1
Staphylococcus aureus [33] = experiment: Antibacterial activity against methicillin-resistant Staphylococcus aureus G12 measured after overnight incubation by broth double-dilution method; assay type: functional; summary of the method: as §1
[34] = Cytotoxicity against HEK293 cells assessed as cell death at […] measured after 24 hrs by resazurin dye-based fluorescence analysis relative to untreated control; assay type: toxicity; conditions: human, hek293, 24 h
Staphylococcus aureus [35] = experiment: Antibacterial activity against methicillin-resistant Staphylococcus aureus S22 using 1 10^6CFU/ml measured after overnight incubation by broth double-dilution method; assay type: functional

Row | SMILES | MIC (Staphylococcus aureus [1]) | MIC (Staphylococcus aureus [2]) | MIC (Staphylococcus aureus [3]) | MIC (Staphylococcus aureus [4]) | MIC (Enterococcus) | MIC (Staphylococcus aureus [5]) | MIC (Staphylococcus aureus [6]) | MIC (Enterococcus faecalis [7]) | MIC (Staphylococcus aureus [8]) | MIC (Staphylococcus aureus [10]) | MIC (Staphylococcus aureus [11]) | MIC (Staphylococcus aureus [14]) | MIC (Staphylococcus aureus [15]) | MIC (Enterococcus faecalis [19]) | MIC (Enterococcus faecium) | MIC [25] | MIC [28] | MIC (Staphylococcus aureus [29]) | MIC (Staphylococcus aureus [32]) | MIC (Staphylococcus aureus [33]) | other results
1 | O=c1c2ccccc2sn1-c1cccc2ccccc12 | 2 µg/mL (≈ 7.21 µM) | 0.5 µg/mL (≈ 1.8 µM) | 2 µg/mL (≈ 7.21 µM) | 0.5 µg/mL (≈ 1.8 µM) | 0.5 µg/mL (≈ 1.8 µM) | 0.5 µg/mL (≈ 1.8 µM) | 1 µg/mL (≈ 3.61 µM) | > 125 µg/mL | 1 µg/mL (≈ 3.61 µM) | 1 µg/mL (≈ 3.61 µM) | ≤ 0.25 µg/mL | 2 µg/mL (≈ 7.21 µM) | > 125 µg/mL | > 125 µg/mL | > 125 µg/mL | 0.25 µg/mL (≈ 0.901 µM) | 1 µg/mL (≈ 3.61 µM) | 2 µg/mL (≈ 7.21 µM) | 2 µg/mL (≈ 7.21 µM) | 0.5 µg/mL (≈ 1.8 µM) | MIC (Staphylococcus aureus [9]): 2 µg/mL (≈ 7.21 µM); MIC (Staphylococcus aureus [12]): 2 µg/mL (≈ 7.21 µM); MIC (Staphylococcus aureus [13]): 15.6 µg/mL (≈ 56.2 µM); MIC (Staphylococcus aureus [16]): 2 µg/mL (≈ 7.21 µM); MIC (Staphylococcus aureus [17]): 2 µg/mL (≈ 7.21 µM); MIC (Staphylococcus aureus [18]): 2 µg/mL (≈ 7.21 µM); MIC (Staphylococcus aureus [20]): 0.5 µg/mL (≈ 1.8 µM); MIC (Listeria monocytogenes): 2 µg/mL (≈ 7.21 µM); MIC (Staphylococcus aureus [21]): 1 µg/mL (≈ 3.61 µM); MIC (Staphylococcus aureus [22]): 0.5 µg/mL (≈ 1.8 µM); Activity [23]: > 20%; MIC (Staphylococcus aureus [24]): 0.5 µg/mL (≈ 1.8 µM); MIC (Staphylococcus aureus [26]): 0.5 µg/mL (≈ 1.8 µM); MIC (Staphylococcus aureus [27]): 0.5 µg/mL (≈ 1.8 µM); MIC (Staphylococcus aureus [30]): 1 µg/mL (≈ 3.61 µM); MIC (Staphylococcus aureus [31]): 2 µg/mL (≈ 7.21 µM)
2 | O=c1c2ccccc2sn1C1CCCC1 | – | – | 7.8 µg/mL (≈ 35.6 µM) | – | 2 µg/mL (≈ 9.12 µM) | 2 µg/mL (≈ 9.12 µM) | – | > 125 µg/mL | 7.8 µg/mL (≈ 35.6 µM) | 2 µg/mL (≈ 9.12 µM) | 0.5 µg/mL (≈ 2.28 µM) | 3.9 µg/mL (≈ 17.8 µM) | 7.8 µg/mL (≈ 35.6 µM) | > 125 µg/mL | > 125 µg/mL | 2 µg/mL (≈ 9.12 µM) | 2 µg/mL (≈ 9.12 µM) | 3.9 µg/mL (≈ 17.8 µM) | 2 µg/mL (≈ 9.12 µM) | 3.9 µg/mL (≈ 17.8 µM) | Activity [34]: > 20%
3 | O=c1c2ccccc2sn1-c1cccc(Br)c1 | 7.8 µg/mL (≈ 25.5 µM) | 3.9 µg/mL (≈ 12.7 µM) | 7.8 µg/mL (≈ 25.5 µM) | 3.9 µg/mL (≈ 12.7 µM) | 7.8 µg/mL (≈ 25.5 µM) | 3.9 µg/mL (≈ 12.7 µM) | 3.9 µg/mL (≈ 12.7 µM) | 15.6 µg/mL (≈ 50.9 µM) | > 125 µg/mL | 7.8 µg/mL (≈ 25.5 µM) | 0.5 µg/mL (≈ 1.63 µM) | 3.9 µg/mL (≈ 12.7 µM) | 7.8 µg/mL (≈ 25.5 µM) | > 125 µg/mL | 15.6 µg/mL (≈ 50.9 µM) | 3.9 µg/mL (≈ 12.7 µM) | 3.9 µg/mL (≈ 12.7 µM) | 7.8 µg/mL (≈ 25.5 µM) | 3.9 µg/mL (≈ 12.7 µM) | 7.8 µg/mL (≈ 25.5 µM) | MIC (Staphylococcus aureus [9]): 3.9 µg/mL (≈ 12.7 µM); MIC (Staphylococcus aureus [12]): 3.9 µg/mL (≈ 12.7 µM); MIC (Staphylococcus aureus [13]): 3.9 µg/mL (≈ 12.7 µM); Activity (Staphylococcus aureus [35]): Active; MIC (Staphylococcus aureus [16]): 7.8 µg/mL (≈ 25.5 µM); MIC (Staphylococcus aureus [17]): 7.8 µg/mL (≈ 25.5 µM); MIC (Staphylococcus aureus [18]): 7.8 µg/mL (≈ 25.5 µM); MIC (Staphylococcus aureus [20]): 3.9 µg/mL (≈ 12.7 µM); MIC (Listeria monocytogenes): 3.9 µg/mL (≈ 12.7 µM); MIC (Staphylococcus aureus [21]): 3.9 µg/mL (≈ 12.7 µM); MIC (Staphylococcus aureus [22]): 3.9 µg/mL (≈ 12.7 µM); MIC (Staphylococcus aureus [24]): 3.9 µg/mL (≈ 12.7 µM); MIC (Staphylococcus aureus [26]): 2 µg/mL (≈ 6.53 µM); MIC (Staphylococcus aureus [27]): 3.9 µg/mL (≈ 12.7 µM); MIC (Staphylococcus aureus [30]): 3.9 µg/mL (≈ 12.7 µM); MIC (Staphylococcus aureus [31]): 7.8 µg/mL (≈ 25.5 µM)
